In ChEMBL document CHEMBL4251559, “Design, synthesis, and evaluation of NDGA analogues as potential anti-ischemic stroke agents” (Eur J Med Chem, 2018):
The source made the active and inactive calls. The calls are words filed in the database; no cut-off is given here.

What was measured:
Rattus norvegicus [1] = assay: Antiischemic stroke activity in Sprague-Dawley rat middle cerebral artery occlusion-induced ischemia-reperfusion injury model assessed as decrease in neurological score at 0.2 mg/kg, icv as nanoparticle measured after 72 hrs by Longa's method; assay type: functional, organism-based
Procedure, shortened: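 Male Sprague-Dawley rats (250-280 g), n = 7 per group. Intracerebroventricular injection of nanoparticle formulation 0.2 mg/kg 2 h before MCAO. Vehicle was polymer:DMSO:distilled water (50 mg:1 mL:3 mL). Intraluminal thread (about 1.8 cm) via ECA, 2 h occlusion, then 72 h reperfusion. Neurological deficit scored at 72 h on Longa's 0–4 scale. Mean ± SD, n ≥ 6.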

Rattus norvegicus [2] = assay: Antiischemic stroke activity in Sprague-Dawley rat middle cerebral artery occlusion-induced ischemia-reperfusion injury model assessed as decrease in infarct size at 0.2 mg/kg, icv as nanoparticle measured after 72 hrs by TTC staining-based assay; assay type: functional, organism-based
Procedure, shortened: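 Male Sprague-Dawley rats (250-280 g), n = 7 per group. Nanoparticle-loaded drug (0.2 mg/kg) or isovolumetric saline or vehicle (polymer:DMSO:distilled water 50 mg:1 mL:3 mL) given by intracerebroventricular injection 2 h before MCAO. Filament occlusion for 2 h, then 72 h reperfusion. Brain slices stained with TTC at 37 °C for 30 min, photographed, and infarct area quantified by image analysis.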

[3] = Antioxidant activity assessed as DPPH radical scavenging activity at 20 mg/ml after 30 mins; assay type: functional
Procedure, shortened: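 Samples were 20 mg/mL solutions in ethanol, mixed with 0.15 mM ethanolic DPPH (80 µL sample plus 120 µL DPPH). Mixtures were incubated 30 min at 25 °C and absorbance read at 517 nm. Ethanol plus DPPH served as the control. % scavenging = [1-(Ai-Aj)/Ac]×100. Run in triplicate.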

PC-12 [4] = assay: Cytoprotective activity against H2O2-induced damage in rat PC12 cells assessed as increase in cell viability at 5 uM preincubated for 1 hr followed by H2O2 challenge measured after 24 hrs by MTT assay; assay type: functional, cell-based
Procedure, shortened: (§1)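 PC12 cells at 5×10^3/well, attached overnight. Pretreated with 5 µM compound for 1 h or 24 h, then 400 µM H2O2 for 24 h. MTT (5 mg/mL) for 4 h at 37 °C, formazan dissolved in DMSO, OD read at 490 nm. Viability given as % of untreated control.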

PC-12 [5] = assay: Cytotoxicity against rat PC12 cells assessed as decrease in cell viability at 5 uM after 24 hrs by MTT assay; assay type: cell-based; conditions: pc-12, 24 h
Procedure, shortened: (§2)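 PC12 cells at 5×10^3/well, attached overnight. Exposed to 5 µM compound for 24 h or 72 h without H2O2. MTT 4 h at 37 °C, formazan dissolved in DMSO, OD 490 nm. Viability as % of untreated control.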

PC-12 [6] = assay: Cytoprotective activity against H2O2-induced damage in rat PC12 cells assessed as increase in cell viability at 5 uM preincubated for 24 hrs followed by H2O2 challenge measured after 24 hrs by MTT assay; assay type: functional, cell-based; procedure, shortened: as §1
PC-12 [7] = assay: Cytotoxicity against rat PC12 cells assessed as decrease in cell viability at 5 uM after 72 hrs by MTT assay; assay type: cell-based; conditions: pc-12, 72 h; procedure, shortened: as §2
[8] = biological target: T1, Nuclear factor erythroid 2-related factor 2 (Rattus norvegicus) (UniProt O54968); assay: Induction of Nrf2 translocation in nucleus of rat PC12 cells at 5 uM after 6 hrs by DAPI staining-based fluorescence microscopic method; assay type: cell-based
T1 sequence (whole entry): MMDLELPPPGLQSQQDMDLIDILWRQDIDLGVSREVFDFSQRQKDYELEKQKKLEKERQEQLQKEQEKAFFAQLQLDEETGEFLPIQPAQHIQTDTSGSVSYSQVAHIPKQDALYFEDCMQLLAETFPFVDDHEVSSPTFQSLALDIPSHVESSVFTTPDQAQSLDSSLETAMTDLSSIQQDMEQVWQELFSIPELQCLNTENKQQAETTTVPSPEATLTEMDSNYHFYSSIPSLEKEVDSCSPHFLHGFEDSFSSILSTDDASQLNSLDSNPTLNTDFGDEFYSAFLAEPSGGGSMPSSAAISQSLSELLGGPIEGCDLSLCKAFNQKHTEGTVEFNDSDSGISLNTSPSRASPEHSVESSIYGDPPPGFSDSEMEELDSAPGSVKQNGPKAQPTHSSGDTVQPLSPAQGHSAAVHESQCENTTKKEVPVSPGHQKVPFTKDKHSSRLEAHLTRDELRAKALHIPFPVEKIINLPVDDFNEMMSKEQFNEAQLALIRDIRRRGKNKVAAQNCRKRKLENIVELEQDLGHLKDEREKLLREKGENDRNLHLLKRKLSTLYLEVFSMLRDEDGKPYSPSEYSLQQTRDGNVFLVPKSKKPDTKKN
Procedure, shortened: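 PC12 cells on coverslips treated with 5 µM compound for 6 h. Fixed in 4% paraformaldehyde (20 min, 4 °C), permeabilised with 1% Triton X-100, blocked with 1% BSA. Anti-Nrf2 (1:300) overnight at 4 °C, then PE-labelled secondary (1:300) 1 h in the dark. DAPI counterstain, imaged by fluorescence microscopy.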

[9] = biological target: T1, Nuclear factor erythroid 2-related factor 2 (Rattus norvegicus); assay: Induction of Nrf2 translocation in nucleus of rat PC12 cells assessed as upregulation of HO-1 protein expression at 10 uM after 24 hrs by Western blot method; assay type: cell-based
Procedure, shortened: (§3)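 PC12 cells treated 24 h at 2.5, 5 or 10 µM; reference compounds at 10 µM. Lysed in ice-cold RIPA, run on 10% SDS-PAGE and transferred to PVDF. Probed with anti-HO-1 (1:300) and GAPDH (1:1000) overnight at 4 °C, then HRP anti-rabbit IgG 1 h. Mean ± SD, n = 3, one-way ANOVA with Tukey test.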

[10] = biological target: T1, Nuclear factor erythroid 2-related factor 2 (Rattus norvegicus); assay: Induction of Nrf2 translocation in nucleus of rat PC12 cells assessed as upregulation of HO-1 protein expression after 24 hrs by Western blot method; assay type: cell-based; procedure, shortened: as §3
PC-12 [11] = assay: Cytoprotective activity against H2O2-induced damage in rat PC12 cells assessed as decrease in MDA levels preincubated for 1 to 24 hrs followed by H2O2 challenge measured after 16 hrs; assay type: functional, cell-based
Procedure, shortened: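 PC12 cells in DMEM with 10% FBS at 37 °C, 5% CO2. Pre-incubated 1 h or 24 h with compound (2.5, 5, 7.5 µM; reference compounds 5 µM), then exposed to 700 µM H2O2 for 16 h. Supernatant taken after centrifugation at 1600 × g for 10 min at 4 °C, and MDA measured with a kit. Mean ± SD, n = 3, one-way ANOVA with Tukey test.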

PC-12 [12] = assay: Cytoprotective activity against H2O2-induced damage in rat PC12 cells assessed as increase in cell viability preincubated for 1 to 24 hrs followed by H2O2 challenge measured after 24 hrs by MTT assay; assay type: functional, cell-based
Procedure, shortened: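 PC12 cells at 5×10^3/well, attached overnight. Pretreated 1 h or 24 h at 2.5, 5 or 7.5 µM, then 400 µM H2O2 for 24 h. MTT 4 h at 37 °C, DMSO solubilisation, OD 490 nm. Viability as % of control. Mean ± SD, n = 3, one-way ANOVA with Tukey test.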

PC-12 [13] = assay: Cytoprotective activity against H2O2-induced damage in rat PC12 cells assessed as decrease in ROS accumulation at 5 uM preincubated for 1 to 24 hrs followed by H2O2 challenge measured after 3 hrs by DCFH-DA dye-based flow cytometric method; assay type: functional, cell-based
Procedure, shortened: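 PC12 cells seeded at 3 × 10^5/mL and attached overnight. Pre-incubated 1 h or 24 h with 5 µM compound, then H2O2 for 3 h. Loaded with DCFH-DA at 37 °C for 30 min, detached enzymatically, washed in PBS, filtered and analysed by flow cytometry. Mean ± SD, n = 3.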

[14] = biological target: T1, Nuclear factor erythroid 2-related factor 2 (Rattus norvegicus); assay: Induction of Nrf2 translocation in nucleus of rat PC12 cells assessed as upregulation of HO-1 protein expression at 5 uM after 24 hrs by Western blot method

Structure (SMILES) | Activity [3] | Activity (PC-12 [4]) | other results
CC1=NN(c2ccccc2)C(=O)C1 | – | – | Activity (Rattus norvegicus [1]): Active; Activity (Rattus norvegicus [2]): Active
O=C1/C(=C/c2ccc(O)c(O)c2)CSC/C1=C\c1ccc(O)c(O)c1 | Active | Active | –
O=C1/C(=C/c2ccc(O)c(O)c2)COC/C1=C\c1ccc(O)c(O)c1 | Active | Active | Activity (PC-12 [5]): Non-Toxic; Activity (PC-12 [6]): Active; Activity (PC-12 [7]): Toxic
CN1C/C(=C\c2ccc(O)c(O)c2)C(=O)/C(=C/c2ccc(O)c(O)c2)C1 | Active | Active | –
O=C1/C(=C/c2ccc(O)c(O)c2)CN(C2CC2)C/C1=C\c1ccc(O)c(O)c1 | Active | Active | –
O=C1C(=Cc2ccc(O)c(O)c2)CCC/C1=C\c1ccc(O)c(O)c1 | Active | Active | –
C[C@H](Cc1ccc(O)c(O)c1)[C@@H](C)Cc1ccc(O)c(O)c1 | Active | Active | Activity [8]: Active; Activity [9]: Active
O=C1/C(=C/c2ccc(O)c(O)c2)CNC/C1=C\c1ccc(O)c(O)c1 | Active | Active | Activity (PC-12 [5]): Non-Toxic; Activity (PC-12 [6]): Active; Activity (PC-12 [7]): Toxic
O=C1C(=Cc2ccc(O)c(O)c2)CC/C1=C\c1ccc(O)c(O)c1 | Active | Active | Activity [8]: Active; Activity [10]: Dose-dependent effect; Activity (Rattus norvegicus [1]): Active; Activity (PC-12 [5]): Non-Toxic; Activity (Rattus norvegicus [2]): Active; Activity (PC-12 [11]): Dose-dependent effect; Activity (PC-12 [6]): Active; Activity (PC-12 [12]): Dose-dependent effect; Activity (PC-12 [7]): Toxic; Activity (PC-12 [13]): Active; Activity [14]: inactive
CCOC(=O)N1C/C(=C\c2ccc(O)c(O)c2)C(=O)/C(=C/c2ccc(O)c(O)c2)C1 | Active | Active | –
CCCN1C/C(=C\c2ccc(O)c(O)c2)C(=O)/C(=C/c2ccc(O)c(O)c2)C1 | Active | Active | –
O=C1/C(=C/c2ccc(O)c(O)c2)CN(Cc2ccccc2)C/C1=C\c1ccc(O)c(O)c1 | Active | Active | –
CC(C)(C)c1cc(O)ccc1O | – | – | Activity [8]: Active; Activity [9]: Active
O=C1/C(=C/c2ccc(O)c(O)c2)CN(C(=O)OCc2ccccc2)C/C1=C\c1ccc(O)c(O)c1 | Active | Active | –
O=C1/C(=C/c2ccc(O)c(O)c2)CN(CCc2ccccc2)C/C1=C\c1ccc(O)c(O)c1 | Active | Active | –
